# Test: Inhibition of carbapenems-resistant Pseudomonas aeruginosa MSC15369 metallo-beta-lactamase IMP-1 expressed in Escherichia coli after 20 mins by spectrophotometry
# Method in brief: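 IMP-1 purified from cell extracts by Ni-NTA; 1.0 nM enzyme in 50 mM HEPES pH 7.5 with 100 µM ZnSO4 and 20 µg/ml BSA, preincubated with inhibitor 20 min at room temperature; nitrocefin substrate, initial velocity read at 490 nm; IC50 determined.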
row,SMILES,IC50
1,CCCCc1ccc(C(=O)O)c(C(=O)O)c1C,16 µM
2,CCCCc1ccc(C(=O)O)c(C(=O)O)c1,243 µM
3,O=C(O)c1cccc(-c2ccccc2O)c1C(=O)O,2.44 µM
4,Cc1ccc(C(=O)O)c(C(=O)O)c1,> 300 µM
5,O=C(O)c1cccc(-c2ccc(O)cc2)c1C(=O)O,1.55 µM
6,O=C(O)c1cccc(-c2ccccc2)c1C(=O)O,0.968 µM
7,O=C(O)c1cccc(CCCO)c1C(=O)O,13.2 µM
8,O=C(O)c1ccccc1-c1cccc(C(=O)O)c1C(=O)O,207 µM
9,O=C(O)c1cccc(-c2cccc(O)c2)c1C(=O)O,1.75 µM
10,O=C(O)c1cccc(-c2cccc(C(=O)O)c2C(=O)O)c1,17.9 µM
11,CC(C)(C)c1ccc(C(=O)O)c(C(=O)O)c1,> 300 µM
12,O=C(O)c1ccc(-c2ccccc2)cc1C(=O)O,> 300 µM
13,Cc1cccc(C(=O)O)c1C(=O)O,160 µM
14,O=C(O)c1ccc(-c2cccc(C(=O)O)c2C(=O)O)cc1,2.25 µM
15,O=C(O)c1ccccc1C(=O)O [PHTHALIC ACID],> 100 µM

# — ChEMBL document CHEMBL1155308, “Metallo-beta-lactamase inhibitory activity of phthalic acid derivatives” (Bioorg Med Chem Lett, 2009)
